KCNK9 inh: human KCNK9 channel inhibition | Q9NPC2 | HEK293 KCNK9, FluxOR thallium flux fluorescence; hits give low values | B-score at 10 µM | 310,000 compounds, 1.2% hits | AID 488922;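 active = ratio B-score over 3 SD below the library mean, with starting fluorescence within 5 SD of its mean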;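 also: negative B-score means less thallium flux so channel inhibition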
KCNK3 block: human KCNK3 channel inhibition, primary screen; O14649; CHO-KCNK3 thallium flux, FluxOR fluorescence; hits give low values; B-score at 10 µM; 340,000 compounds, 0.84% hits; AID 602410;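 active = B-score under library mean minus 4 SD, starting fluorescence ratio at most library mean plus 5 SD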;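 also: more negative B-score means stronger inhibition of thallium flux through KCNK3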
hERG protect: compounds protecting human hERG from proarrhythmic drug block | Q12809 | CHO-hERG, FluxOR thallium flux, dofetilide IC70 present | activation (rescue from dofetilide block), less the hit threshold, % at 10 µM | 310,000 compounds, 0.51% hits | AID 1511;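 active = activation above the mean of controls blocked by dofetilide plus 5 SD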;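 also: thallium influx through hERG after potassium depolarization seen as dye fluorescence rise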
KCNQ1 act: potentiators or activators of human KCNQ1 potassium channel; P51787; CHO-K1 KCNQ1, thallium flux FluxOR fluorescence; hits give high values; B-score at 10 µM; 310,000 compounds, 0.35% hits; AID 2648;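 active = fluorescence ratio B-score, a plate-corrected score, at least three library SD, with initial intensity B-score within 5 SD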
Target sequence (P51787 whole entry, looked up): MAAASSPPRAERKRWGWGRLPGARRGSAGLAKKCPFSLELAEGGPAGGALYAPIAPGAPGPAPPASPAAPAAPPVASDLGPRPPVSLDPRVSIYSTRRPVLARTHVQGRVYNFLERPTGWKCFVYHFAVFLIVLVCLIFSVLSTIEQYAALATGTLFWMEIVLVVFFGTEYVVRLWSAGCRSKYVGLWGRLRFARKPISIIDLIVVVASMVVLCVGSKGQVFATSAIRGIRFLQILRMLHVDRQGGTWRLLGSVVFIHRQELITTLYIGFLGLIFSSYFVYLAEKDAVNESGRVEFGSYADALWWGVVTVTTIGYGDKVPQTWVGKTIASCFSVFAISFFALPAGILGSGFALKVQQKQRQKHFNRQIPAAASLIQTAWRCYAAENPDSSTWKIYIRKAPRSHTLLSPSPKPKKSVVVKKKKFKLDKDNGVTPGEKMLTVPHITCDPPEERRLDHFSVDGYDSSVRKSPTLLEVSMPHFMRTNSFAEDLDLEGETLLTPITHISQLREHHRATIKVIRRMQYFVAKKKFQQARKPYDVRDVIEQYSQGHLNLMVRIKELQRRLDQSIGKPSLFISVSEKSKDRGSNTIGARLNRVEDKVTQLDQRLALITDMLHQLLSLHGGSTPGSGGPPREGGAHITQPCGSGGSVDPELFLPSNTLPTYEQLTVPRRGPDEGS
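Schedule – 37 °C overnight plating, 90-min dark dye load, 20-min compound pretreatment · System – stable KCNQ1 CHO-K1 line · Probe or stimulus – thallium- and potassium-containing depolarizing buffer · Measured by – kinetic FluxOR fluorescence, 10 s baseline plus 110 s post-stimulus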
KCNQ1 block: inhibitors of human KCNQ1 potassium channel; CHO-K1 KCNQ1, FluxOR thallium flux fluorescence; hits give high values; B-score at 10 µM; 310,000 compounds, 1.3% hits; AID 2642;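 active = compounds whose thallium flux B-score, printed positive for inhibition, exceeds three library SD while starting fluorescence stays within three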;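 also: channel opened by potassium depolarization with thallium stimulus after 20 min compound exposure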
Kir21 block: blocks the mouse Kir2.1 inward-rectifier potassium channel | B-score at 10 µM | HEK293-Kir2.1, FluxOR thallium flux fluorescence; hits give low values | 310,000 compounds, 0.85% hits;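 active = fluorescence ratio B-score at or below minus 3 SD of library scores, with starting-brightness B-score within 2 SD, cut at about -4.2 in these data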;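 also: channel flux triggered by added potassium and thallium sulfate stimulus; B-score of peak minus minimum fluorescence over baseline after thallium stimulus; more negative B-score means stronger Kir2.1 block with less thallium influx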
Each line names hits and unclear results; the compound was inactive in the other large screens. A selection: hits, their analogues and other compounds. The true share with any hit is near 3.8%.

CCOC(=O)c1c(CN(C)C)n(-c2ccc(C)cc2)c2cc(Br)c(O)cc12	none
O=[N+]([O-])c1ccc(/C=N/Nc2nc(N3CCCCCC3)nc(N3CCCCCC3)n2)o1	KCNK9 inh -6.99, KCNQ1 block 6
CCOc1ccccc1NC(=O)NC1CC2CCCC(C1)N2Cc1nnnn1CCc1ccccc1 (stereo not given)	KCNK3 block -9.1
CCCCc1ccc(/C=C2\C(=O)c3ccccc3C(O)=C2C(=O)OCC)cc1	KCNQ1 act 9 (no result: KCNK3 block)
Cc1ccc(S(=O)(=O)c2c(O)c3ccc(C(=O)O)cc3[nH]c2=O)cc1	none
CC(C)(C)c1cc(C(=O)NNC(=O)c2ccc(C(F)(F)F)cc2)no1	KCNQ1 act 9
O=[N+]([O-])/C(C(Cl)=C(Cl)Cl)=C(\Sc1ccccc1)N1CCCCC1	none
CCN1C(=O)CSc2ccc(C(=O)NCc3ccc(OC)cc3)cc21	Kir21 block -8.9
CC(C)(CNCc1ccccc1)NS(=O)(=O)c1ccccc1	none (no result: KCNK9 inh, hERG protect, KCNQ1 act, KCNQ1 block, Kir21 block)
CC(C)N(C(=O)COC(=O)CCC(=O)c1cccs1)c1ccccc1	none (no result: KCNK9 inh, hERG protect, KCNQ1 act, KCNQ1 block, Kir21 block)
CC(C)CC(=O)NC(=S)Nc1nc(-c2ccccc2)cs1	KCNQ1 act 9
Cc1cc(=O)n2c3ccccc3n(C)c2n1	none
FC(F)Sc1ccc(NC(=S)NCC2CCCCC2)cc1	KCNK9 inh -7.33, KCNQ1 block 9
O=C(O)c1ccccc1NC(=O)C(c1ccccc1)c1ccccc1	none
O=C(NC(=S)Nc1nc(-c2ccccc2)cs1)c1ccco1	hERG protect 25, KCNQ1 act 30
Cc1ccc(S(=O)(=O)N2CCc3cc4c(cc3C2C)OCCCO4)cc1 (stereo not given)	none
Cc1ccccc1NC(=O)c1cc2ccccc2o1	none
CN(C(=O)c1cnccn1)c1nnc(-c2cnccn2)s1	hERG protect 10.1
N#CC1=C(N)C(C#N)(C#N)C(c2ccc[nH]2)C2CCCC=C12 (stereo not given)	Kir21 block -4.89
COc1cc(-c2csc(CCn3nc(C)cc3C)n2)cc(OC)c1OC	KCNK9 inh -6.7
Cc1ccc2nc(SCC(=O)N3CCCc4ccccc43)nc(=O)n2c1	none (no result: KCNK9 inh, hERG protect, KCNQ1 act, KCNQ1 block, Kir21 block)
O=C1/C(=C/c2ccc([N+](=O)[O-])cc2)Oc2cc(O)ccc21	KCNQ1 block 6
O=[N+]([O-])c1ccc2nc(C3CCCCC3)[nH]c2c1	none
N=c1c2c(-c3ccccc3)c(-c3ccccc3)n(Cc3ccco3)c2ncn1CCN1CCOCC1	Kir21 block -5.3
CC(NC1CCCC1)c1ccccc1 (stereo not given)	none
Nc1cc2c3ccccc3ccc2c2ccccc12	none (no result: KCNK9 inh, hERG protect, KCNQ1 act, KCNQ1 block, Kir21 block)
CC(C)C(NS(=O)(=O)c1cccc(C(F)(F)F)c1)C(=O)N1CCc2ccccc2C1 (stereo not given)	none
COc1ccc(CCN2CCCC(CN(C)Cc3cc(OC)c(OC)c(OC)c3)C2)cc1 (stereo not given)	none
COc1ccccc1N1CCN(/N=C/c2cc(Br)ccc2F)CC1	KCNQ1 block 9
CN(c1cccc2cccnc12)S(=O)(=O)c1ccccc1	none
COc1cc2c(cc1OC)CN(C(=O)c1sccc1C)CC2	hERG protect 8.7
COc1cccc(-c2cccc(NC(=O)C3CCN(Cc4cccc(C)n4)CC3)c2)c1	none
O=C(CC1C[C@H](C(=O)N2CCOCC2)[C@@]2(CCC3CCCC3)c3[nH]c4ccccc4c3CCN2C1=O)NCCC1=CCCCC1 (stereo not given in full)	none (no result: KCNK9 inh, hERG protect, KCNQ1 act, KCNQ1 block, Kir21 block)
CC(C)CNC(=O)CSc1ccc(S(=O)(=O)N2CCN(C)CC2)cn1	none (no result: KCNK9 inh, hERG protect, KCNQ1 act, KCNQ1 block, Kir21 block)
CC(=O)Nc1ccc(C(=O)OCC(=O)Nc2c(C)n(C)n(-c3ccccc3)c2=O)cc1	none (no result: KCNK9 inh, hERG protect, KCNQ1 act, KCNQ1 block, Kir21 block)
Cc1ccc(S(=O)(=O)Nc2ccc3nc(C)sc3c2)cc1	none
C=CCN1C(=O)/C(=C/c2ccc(OC(C)=O)c(OCC)c2[N+](=O)[O-])SC1=S	KCNQ1 block 12
O=C1CCCN1C(=O)CSc1ncnc2sccc12	none (no result: KCNK9 inh, hERG protect, KCNQ1 act, KCNQ1 block, Kir21 block)
N#Cc1c2c(c(NCCN3CCOCC3)n3c1nc1ccccc13)CCCC2	KCNK3 block -8.9
COc1ccc(C(=O)c2coc3ccc(O)c(CN4CCOCC4)c23)cc1	Kir21 block -4.65
Cc1cc(C)c(C)c(S(=O)(=O)N2CCSCC2)c1C	Kir21 block -4.5
CC(C)C(NC(=O)c1ccccc1)C(=O)OCC(=O)N1CCN(c2ccccc2)CC1 (stereo not given)	none (no result: KCNK9 inh, hERG protect, KCNQ1 act, KCNQ1 block, Kir21 block)
COc1ccc(OC)c(NC(=O)c2cccnc2Sc2cc(C)ccc2C)c1	KCNK9 inh -7.59
Cn1c(SCc2cccc([N+](=O)[O-])c2)nc2ccccc2c1=O	none (no result: KCNK9 inh, hERG protect, KCNQ1 act, KCNQ1 block, Kir21 block)
CC(=O)Nc1ccccc1C(=O)C(=O)Nc1ccc(Cl)cc1	hERG protect 8.2
CC(CN(C)Cc1ccccc1)OC(=O)c1cccs1 (stereo not given)	hERG protect 46.5
Cc1nnc(SCCCN2C(=O)c3ccccc3C2=O)o1	none
O=C(COC(=O)C1CC(=O)N(Cc2ccco2)C1)Nc1ccccc1[N+](=O)[O-] (stereo not given)	none (no result: KCNK9 inh, hERG protect, KCNQ1 act, KCNQ1 block, Kir21 block)
CC(O)Cc1cn([C@@H](CCCCN)C(=O)N2CCNCC2)nn1 (stereo not given in full)	KCNQ1 act 19
Cn1c(-c2ccc3c(c2)OCO3)cnc1NCc1ccccc1Cl	Kir21 block -4.3
Cc1ccc(C23CC4CC(CC(C(=O)NC(C(=O)O)C(C)C)(C4)C2)C3)cc1 (stereo not given)	none
Oc1ccc2ccccc2c1/C=N/Nc1nnc(-c2ncc[nH]2)c2ccccc12	KCNQ1 block 8
COc1ccccc1C(=O)OCC(=O)NC(=O)NCc1ccccc1	none
CN(C)CCCN1c2ccccc2Sc2ccc(Cl)cc21	Kir21 block -7.91
CCOC(=O)C1=C(C)NC(=S)NC1c1ccc(OCC(=O)N2CCCCCC2)c(OC)c1 (stereo not given)	none
O=C(N/N=C/c1coc2ccccc2c1=O)c1cc(Br)c(O)c(Br)c1	KCNQ1 block 8
COc1ccccc1OCCCC(=O)Nc1ccc([N+](=O)[O-])cc1Br	none
CCOc1ccc(S(=O)(=O)N2CCN(C(=O)CCOc3ccccc3C)CC2)cc1	none
CS(=O)(=O)Nc1ccccc1C(=O)NCCSc1ccc(Cl)cc1	none
COc1ccccc1CNC(=O)CN1NS(=O)(=O)c2ccccc2C1=O	none (no result: KCNK9 inh, hERG protect, KCNQ1 act, KCNQ1 block, Kir21 block)
O=C(NCc1cccnc1)c1ccc(COc2ccccc2Br)o1	none
CN(C(=O)CSc1ncnc2sc(-c3ccccc3)cc12)C1CCS(=O)(=O)C1 (stereo not given)	hERG protect 49.0, KCNQ1 act 77
CC1CCC/C=C/C(=O)c2c(O)cc(O)cc2CC(=O)O1 (stereo not given)	KCNQ1 block 7
Cc1ccc(C(=O)C(c2ccccc2)N2Cc3ccccc3C2=N)cc1 (stereo not given)	KCNQ1 block 11, Kir21 block -8.3
Cc1cc(C)cc(C(=O)NCC(=O)N2CCN(C(c3ccccc3)c3ccccc3)CC2)c1	KCNQ1 block 6
OC(CNCC1(N2CCCCC2)CCCCC1)COc1ccc(Cl)cc1Cl (stereo not given)	Kir21 block -9.3
CC(=O)OCCN(C)c1cc(SC(C)C)c2nonc2c1[N+](=O)[O-]	hERG protect 7.4
COc1ccccc1N1CCN(C(C)C(=O)Nc2ccc(S(=O)(=O)N3CCOCC3)cc2)CC1 (stereo not given)	none
O=C(N/N=C/c1cn(-c2ccccc2)nc1-c1cc2ccccc2o1)c1cccnc1	KCNQ1 block 6
CCN(CC)S(=O)(=O)c1cccc(C(=O)OCC(=O)NCCN2C(=O)CSC2=O)c1	none (no result: KCNK9 inh, hERG protect, KCNQ1 act, KCNQ1 block, Kir21 block)

Assay outcomes from PubChem BioAssay.
